Laboratory results published in ChEMBL document CHEMBL4043182, “On the synthesis of quinone-based BODIPY hybrids: New insights on antitumor activity and mechanism of action in cancer cells” (Bioorg Med Chem Lett, 2017).

How the values were obtained:
[1] = Selective index, ratio of IC50 for chinese hamster V79 cells to IC50 for human SF295 cells
Outline: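 Selectivity index is the ratio of the IC50 in a non-cancer murine line (V79 or L929) to the IC50 in the cancer line. […] MTT was 0.5 mg/mL for 3 h, formazan dissolved in DMSO and read at 595 nm as % of control. IC50s were derived by nonlinear regression; triplicate, at least three repeats.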

[2] = system: PC-3; assay: Induction of oxidative stress in human PC3 cells assessed as total intracellular thiol levels at 5 uM after 24 hrs by spectrophotometric analysis (reference value: 4.23 +/- 0.75 microg/mg); assay type: functional
[3] = system: HCT-116; assay: Induction of oxidative stress in human HCT116 cells assessed as GSH to GSSG ratio at 5 uM treated 24 hrs post NAC addition measured after 24 hrs by spectrophotometric analysis (reference value: 3.09 +/- 0.33 microg/mg); assay type: functional
[4] = system: HCT-116; assay: Cytotoxicity against human HCT116 cells after 24 hrs in presence of GSH-OEt by MTT assay; assay type: functional, cell-based; settings: HCT-116, 24 h
Outline: (§1)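 24 h MTT exposure (0.04–40.92 µM in 0.1% DMSO), with or without co-treatment with GSH ethyl ester (15 mM) to gauge the ROS contribution. MTT was 0.5 mg/mL for 3 h, with formazan dissolved in DMSO and absorbance at 595 nm expressed as % of control. Triplicate, repeated at least three times.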

[5] = system: PC-3; assay: Cytotoxicity against human PC3 cells after 24 hrs in absence of GSH-OEt by MTT assay; assay type: functional, cell-based; settings: PC-3, 24 h; outline: as §1
[6] = system: SF-295; assay: Cytotoxicity against human SF295 cells after 24 hrs in absence of GSH-OEt by MTT assay; assay type: functional, cell-based; settings: SF-295, 24 h; outline: as §1
[7] = Drug uptake in mitochondria of human PC3 cells at 5 uM after 10 mins by MitoTracker Red dye-based confocal microscopic analysis; assay type: ADME, cell-based; settings: pc-3, 10 min
Outline: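 PC3 cells were grown in DMEM with 10% FBS, antibiotics and 2 mM L-glutamine at 37 °C, 5% CO2. Cells were incubated with compound (5 µM) plus LysoTracker Red or MitoTracker Red for 10 min at 37 °C. Live cells were imaged in phenol red-free DMEM by confocal microscopy with a 40X oil objective, exciting at 488 nm (compound) and 543 nm (tracker dyes).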

Q: Which Ratio IC50 [1] does the source give for CC1(C)OC2=C(C(=O)C(=O)c3ccccc32)C1n1cc(CNC2=[N+]3C(=C(c4ccccc4)c4ccc(Cl)n4[B-]3(F)F)C=C2)nn1 (configuration not stated) here?
A: 2.3

Q: What about the Activity [2] of the same compound?
A: 3.53 µg/mg

Q: What about the Activity [3] of the same compound?
A: 2.63 µg/mg

Q: And the IC50 [4]?
A: 14.2 µM

Q: What about the IC50 [5] of the same compound?
A: 4.47 µM

Q: What about the IC50 [6] of the same compound?
A: 1.96 µM

Q: And the Drug uptake [7]?
A: Metabolite_Notdetected
